From ChEMBL document CHEMBL4513216, “Probing the Open Global Health Chemical Diversity Library for Multistage-Active Starting Points for Next-Generation Antimalarials” (ACS Infect Dis, 2020)

Test: Toxicity liver stage against HepG2, at 10uM
Format: cell-based
Design: test concentration 10 uM, cell line HepG2-A16-CD81EGFP
Conditions: human, HepG2-A16-CD81EGFP cells; read-out: INHIBITION
Summary of the method: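 Uninfected HepG2-A16-CD81EGFP cells, 3 × 10^3 per well, 1536-well, plated on prespotted compound at 10 μM final, parasite-free screening media added to match infected plates; puromycin 10 μM positive, DMSO 0.5% negative; run in parallel with 48 h PbLuc assay at 37 °C, 5% CO2; viability by CellTiter-Glo luminescence, normalized to controls.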

| Structure (SMILES) | cytotoxicity at 10 µM [%] |
| --- | --- |
| CCOC(=O)CNC(=O)NCc1cccn1Cc1ccccc1C | 4.9 |
| CCc1nnc(NC(=O)c2c3c(nn2C2CCS(=O)(=O)C2)CCC3)s1 (stereo unspecified) | -4.28 |
| CCOc1ncc(NC(=O)c2ccccn2)c(OCC)n1 | -0.191 |
| CC(=O)N1CCC2(CCN(CC(C)C)C2)C1 (stereo unspecified) | 5.41 |
| CC(=O)N1[C@H](Cn2cncn2)C[C@@H]2CN(C(=O)c3ccoc3)CC[C@@H]21 | -3.42 |
| Cn1cc(-c2ncnc3c2CCN(C(=O)c2cnccn2)CC3)cn1 | 6.93 |
| CC(C)Nc1ncnc2c1CCN(Cc1ccoc1)CC2 | 5.65 |
| COc1cc(N2CC[C@@H]3O[C@H](C(=O)NCC4CC4)C[C@@H]32)ncn1 | 10.7 |
| CCN(CC)C(=O)Cn1c(-c2ccc(Cl)cc2)nc(C)c(CCO)c1=O | 2.62 |
| CCOc1ccc(-n2ccc3nc(N4CCCC4)ncc3c2=O)cc1 | -1.19 |
| COc1cccc2c1ccn2CCC(=O)NCCCC(=O)O | 9.64 |
| Cn1nc(CNC(=O)NCc2ccc(Cl)cc2)c2c1CCOC2 | 2.81 |
| O=C1NC2(CCN(C(=O)Cc3ccsc3)CC2)CC1c1ccncc1 (stereo unspecified) | 5.06 |
| O=C(NCc1cccs1)c1[nH]nc2c1CS(=O)(=O)CC2 | 1.41 |
| CCn1ccc(NC(=O)CCn2nc(C)c3ccccc32)n1 | 4.51 |
| Cc1c(C(=O)N(C)CC(F)(F)F)nnn1-c1ccc(F)cc1 | 7.92 |
| Cc1ccccc1-c1cc(CC2(C(=O)O)CCOCC2)on1 | -14.1 |
| Cn1ccnc(Nc2ccc3c(c2)CCN3C(=O)c2ccoc2)c1=O | -65.2 |
| Cc1ccc(C2CCCCCN2C(=O)Nc2cn[nH]c2)o1 (stereo unspecified) | 5.16 |
| Cc1c(C(=O)NCC(F)(F)F)nnn1-c1ccccc1Cl | 2.37 |
| CCOc1ccc(NC(=O)c2ccc(C#N)cc2C)cc1CO | -4.12 |
| Cc1ncc(C(=O)NCCNc2ccncc2)s1 | 1.72 |
| CC(=O)N1CCC(NC(=O)c2cc(S(N)(=O)=O)ccc2C)CC1 | 11.7 |

| Structure (SMILES) | cytotoxicity at 10 µM [%] |
| --- | --- |
| CNS(=O)(=O)CC1CCCN1c1ccc(Cl)cn1 (stereo unspecified) | 7.6 |
| CC(C)C1CCCN1C(=O)Nc1ccc(=O)n(C)c1 (stereo unspecified) | 0.581 |
| CC(=O)N1CCN(C(=O)c2sccc2Br)CC1 | 6.83 |
| CC(C)c1nc2cc(NC(=O)Cn3ccccc3=O)ccc2o1 | -17.8 |
| O=C1CCC(=O)N1Cc1ccc(C(=O)N2CCCC2c2cccs2)cc1 (stereo unspecified) | 2.8 |
| COC(=O)C1CN(CC(=O)Nc2ccccc2Cl)c2ccccc21 (stereo unspecified) | 14.3 |
| CCCn1nc2c(cc1=O)CN(Cc1ncc(C(C)(C)C)o1)CC2 | -7.17 |
| COCCn1ccc(NC(=O)Nc2ccccc2)n1 | -0.0425 |
| Cn1cnc(-c2ccc(F)cc2)c1NC(=O)CCNC(=O)C(C)(C)C | 3.84 |
| O[C@@H]1CCN(c2ccc3c(Cl)ccnc3c2F)C1 | 2.12 |
| O=C(NCCc1cccs1)N1CCC[C@H]1CO | 10.3 |
| CC(C)n1cc2cc(NC(=O)CCS(C)(=O)=O)ccc2n1 | -141 |
| CCS(=O)(=O)N1CCC(OCCCc2ccccc2)C1 (stereo unspecified) | 8.59 |
| CC(C)C(C)(C#N)NC(=O)Cn1nnc(-c2cc3ccccc3o2)n1 (stereo unspecified) | 5.76 |
| c1cnc(N2CCN(Cc3nnnn3C3CC3)CC2)nc1 | 9.29 |
| Cc1csc(N2CCCN(C(=O)CCN3CCCC3=O)CC2)n1 | 24.3 |
| Cc1ncsc1C(=O)NCCCN1CCCCCC1=O | -3.51 |
| Cc1cc(C(=O)NCCN2CCCCC2)nn1C(C)(C)C | -3 |
| N#Cc1ccc(F)cc1Cn1cnc(C2CCC2)cc1=O | 15.4 |
| Cc1noc(COCC(=O)Nc2cc(C)c(Br)cn2)n1 | 5.5 |
| O=C(c1cc(Cl)c2c(c1)OCO2)N1CCN(c2ccccn2)CC1 | -2.67 |
| Cc1ccc(F)c(C(=O)N2CCN(S(C)(=O)=O)[C@@H](C)C2)c1 | -10.3 |
| CC(C)NC(=O)N1CC[C@@H]2CN(S(C)(=O)=O)CCO[C@@H]2C1 | -102 |

| Structure (SMILES) | cytotoxicity at 10 µM [%] |
| --- | --- |
| CC(C)Oc1cccc(-c2nc3c([nH]2)CCCNC3=O)c1 | 27.3 |
| CCNc1ncc(C(=O)N2CCOC(CCCC(C)C)C2)cn1 (stereo unspecified) | 10.3 |
| CN(Cc1cnccn1)C(=O)[C@@]12CNC[C@@H]1CN(Cc1ccccc1)C2 | -2.59 |
| CS(=O)(=O)N1CCc2[nH]cnc2C12CCN(C1CCOCC1)CC2 | -4.52 |
| CCOC(=O)CC1CCCCN1C(=O)c1cccc2ccnn12 (stereo unspecified) | -105 |
| COc1cccc(CN2CCN(c3noc(C(C)C)n3)CC2)c1F | 2.97 |
| CCN1CC(C(=O)N2CCN(c3cnn(C)c(=O)c3)CC2)CCC1=O (stereo unspecified) | 0.508 |
| CCN(Cc1cnn(CC)c1)C(=O)Cn1c(=O)c(C)nc2ccccc21 | 0.791 |
| Cc1[nH]c2c(F)cccc2c1CC(=O)NCCCNc1cccnc1 | 1.56 |
| CCC(CC)n1nc(C)cc1NC(=O)CC1CCOCC1 | -2.17 |
| O=C1CCC2(CCCN(c3ncnc4[nH]cnc34)C2)CN1CCCO (stereo unspecified) | -2.09 |
| COCC(=O)N1C[C@@H](CN2CCCN(C)CC2)[C@@H](CO)C1 | -3.85 |
| CC1(C)CN(Cc2nnc(-c3cccnc3)o2)CC[C@]1(C)O | -10.2 |
| COc1cc(N(C)CCC(O)c2ccccc2)ncn1 (stereo unspecified) | -139 |
| COCC(=O)N1C[C@H]2CNC[C@@]2(C(=O)NCc2snnc2C)C1 | 8.27 |
| Cc1nccn1Cc1nnc(C2CCN(c3ccncc3F)CC2)n1C | -9.36 |
| Cn1cc(CN2CCCC(Cn3cc(CCCO)nn3)C2)cn1 (stereo unspecified) | -3.51 |
| CS(=O)(=O)NCCC(=O)N1CCC(Cc2ccc(CO)cc2)C1 (stereo unspecified) | -5.77 |
| O=C1N(CC2CCC2)CCCC12CCN(S(=O)(=O)c1cccnc1)C2 (stereo unspecified) | 9.94 |
| O=C(CN1CCCC1c1nc(-c2ccccc2)no1)N1CCOCC1 (stereo unspecified) | 4.17 |
| Cc1cc(C(=O)N2CCC(CCC(=O)NCCN(C)C)CC2)ccc1O | 5.38 |
| CCCN1CCCC2(CCN(Cc3cncn3C3CCCCC3)C2)C1=O (stereo unspecified) | 5.89 |
| Nc1nc2c(c(NCC(c3cccnc3)N3CCOCC3)n1)CCCC2 (stereo unspecified) | -14.9 |

| Structure (SMILES) | cytotoxicity at 10 µM [%] |
| --- | --- |
| CCn1nc(C)c(NC(=O)CN(C)C(C)c2ccon2)c1C (stereo unspecified) | -147 |
| CCCn1cnnc1CNC1CSCCSC1 | -7.31 |
| Cc1ccsc1CN(Cc1ccccn1)CC(C)C | -13.4 |
| Cc1ccc(CC(=O)Nc2cc(C(C)C)n[nH]2)cn1 | -1.71 |
| COc1c(C)cnc(CN2CCC(N(C)S(C)(=O)=O)CC2)c1C | 0.141 |
| Cc1nnc(NC(=O)NC(C)Cn2cccn2)s1 (stereo unspecified) | 6.62 |
| Cc1oc(-c2ccco2)nc1CNC1CCCN(c2cccnn2)C1 (stereo unspecified) | -2.87 |
| O=C(c1cccc(N2CCCC2=O)c1)N1CCCC(n2cccn2)C1 (stereo unspecified) | -8.22 |
| Cc1cc(NC(=O)CN2CCCC(Cn3nc(C)nc3C)C2)n(C)n1 (stereo unspecified) | -9.54 |
| c1ncc2c(n1)CN(Cc1nc(-c3ccoc3)no1)CC2 | -10.2 |
| CC(Cn1ccnc1)NC(=O)Cc1ccc2c(c1)OCCO2 (stereo unspecified) | -7.2 |
| Cc1ncc2c(n1)CN(CCCc1ccccc1)CC2 | -34.7 |
| Fc1ccc(-c2nc(CN3CCn4c(nnc4C4CC4)C3)co2)cc1 | -7.72 |
| Cc1oc(C)c(C(=O)N2CCCN(c3nccs3)CC2)c1C | 1.53 |
| Cc1nc(C)n(CC2CN(CCOc3cccc(F)c3)CCO2)n1 (stereo unspecified) | -12.7 |
| CCCc1n[nH]c(C2CN(CCCS(=O)(=O)N(C)C)CCO2)n1 (stereo unspecified) | -11.9 |
| O=C(Cc1csc(-c2ccco2)n1)N1CCN(c2nccs2)CC1 | -9.26 |
| O=C(NCc1cccc(F)c1)NCC(O)c1cccc(F)c1 (stereo unspecified) | -7.58 |
| CCOc1cccc(C(C)NCc2c(C)nn(C)c2N(C)C)c1 (stereo unspecified) | 5.22 |
| Cn1ccc(CN2CCC(CC(=O)N3CCCC3)CC2)cc1=O | -12.6 |
| CC(CNC(=O)Nc1cn[nH]c1)N1CCCC1 (stereo unspecified) | -7.32 |
| Cc1ccsc1C(=O)N1CCCN(Cc2cscn2)CC1 | -12.4 |
| CCn1ncc2c1CCCC2NCc1ccc(C)s1 (stereo unspecified) | -6.73 |

| Structure (SMILES) | cytotoxicity at 10 µM [%] |
| --- | --- |
| Cc1nc(CN2CCCN(CC(=O)Nc3ccncc3)CC2)no1 | -7.03 |
| CC(C)c1[nH]c2ncccc2c1CN1CCOCC1 | 0.752 |
| Cc1ncc(CN2CCOCC2)c2cc(C(=O)c3ccc(Br)cc3)oc12 | 3.54 |
| CC(=O)N1CCC2(CC1)CN(C)CC[C@H]2C(F)(F)F | -153 |
| Cn1cnc(S(=O)(=O)N2CCN(CC3CC3)c3ncccc3C2)c1 | -160 |
| Cc1nc(CN2CCC3(CCN(Cc4cnn(C)c4)CC3)C2=O)cs1 | 2.34 |
| c1csc(CN2C[C@@H]3OCCN(CC4CCCO4)[C@@H]3C2)c1 (stereo partly specified) | -6.31 |
| CN(C)S(=O)(=O)N1CCC[C@]2(C[C@@H](Oc3ccccn3)CO2)C1 | -2.31 |
| c1cncc(OC[C@]23COC[C@H]2CN(Cc2cccs2)C3)c1 | -13 |
| COCCCNC(=O)c1cc(-c2cnc(N(C)C)nc2)cn1CC1CC1 | 2.28 |
| O=C(C1CCOC1)N1C[C@H]2CN(Cc3ccncc3)C(=O)[C@H]2C1 (stereo partly specified) | -105 |
| CC(C)C(=O)N1CC[C@H]2N(C)CC[C@@]2(C(=O)Nc2cccnc2)CC1 | -121 |
| COc1cc(N2CC3(CCN(S(C)(=O)=O)C3)C2)ncn1 | 9.43 |
| COCCCN1CCCC12CCN(c1ncccn1)CC2 | 2.87 |
| CN(C)C(=O)[C@@H]1CC[C@@H]2[C@@H](CCN2Cc2nccs2)O1 | 1.97 |
| CCN1CCOCC12CCN(C(=O)C1CCC1)CC2 | -1.39 |
| O=C(c1c[nH]c(=O)c(Cl)c1)N1C[C@H]2CC[C@@H](C1)N(CC1CCC1)C2 | -153 |
| CCNc1c(NC(=O)C2CC2)c(=O)oc2ccccc12 | -5.99 |
| CCn1cc2[nH]c(OC)c(CNC(=O)C3CCS(=O)(=O)CC3)cc-2c1=O | 4.93 |
